Source: PubChem BioAssay (several laboratories)
MEKK2mut PB1 HTS – signal of MEK5 binding to mutant human MEKK2 PB1 domain; bead flow cytometry, Alexa488-MEK5 binding to MEKK2 mutant; percent response, % at 10 µM; hit rate 0.35% among 290,000; AID 1530; in the data active means percent response above about 24%, passing the limit was not always enough
ATG4B inhibitor – inhibitors of human ATG4B cysteine protease; hit rate 0.51% among 340,000; AID 504462; ATG4B cleavage of LC3-PLA2, NBD-HPC fluorescence, 1 h; inhibition, % at 8.33 µM; Q9Y4P1; in the data active means inhibition above about 40%
Target sequence (Q9Y4P1 whole entry, looked up): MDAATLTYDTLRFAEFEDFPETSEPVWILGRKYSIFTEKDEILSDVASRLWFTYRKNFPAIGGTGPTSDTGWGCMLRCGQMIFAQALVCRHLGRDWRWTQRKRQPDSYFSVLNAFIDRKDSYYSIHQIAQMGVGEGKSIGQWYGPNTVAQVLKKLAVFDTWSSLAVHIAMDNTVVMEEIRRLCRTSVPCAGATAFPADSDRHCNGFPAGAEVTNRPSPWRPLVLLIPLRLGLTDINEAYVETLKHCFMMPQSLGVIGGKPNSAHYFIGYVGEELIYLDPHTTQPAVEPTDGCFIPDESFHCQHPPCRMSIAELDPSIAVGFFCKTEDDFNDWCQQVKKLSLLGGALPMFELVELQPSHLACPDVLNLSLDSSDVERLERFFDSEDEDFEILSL
Dynein cargo inh – blocks dynein driven cargo transport along microtubules; 3617.4 mouse cells, GR-EGFP nuclear translocation imaging; test concentration mostly 20 µM; stimulated with dexamethasone, 1 µM; active compounds read low; z-score, hits read low; hit rate 0.47% among 220,000;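 active means plate z-score of nuclear minus cytoplasmic receptor signal below a set negative limit, without overly bright fluorescence or cell loss, cut at about -3.5 in these data, passing the limit was not always enough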;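 further: z-score of nuclear minus cytoplasmic ring GR-EGFP intensity difference per well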
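Schedule: 48 h induction, then 1 h compound, then 30 min agonist, 37 °C. Buffer or medium: tetracycline-free induction medium containing charcoal-stripped FBS. Reagent: 1.0 µM final dexamethasone stimulus. Evaluation: nuclear versus cytoplasmic GR-EGFP signal, averaged per well. Signal: high-content fluorescence imaging after fixation.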
MEKK3 PB1 HTS – raises or lowers MEK5 binding to the human MEKK3 PB1 domain | Q99759 | bead-based flow cytometry, Alexa488-MEK5 binding to MEKK3; actives lie on both sides; 0 = blocked by unlabeled MEK5, 100 = vehicle | binding response (% of control), % at 10 µM | hit rate 1.4% among 290,000 | AID 1529;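 active means binding response more than 3 SD above or below the average of its plate-row segment, actives on both sides; inconclusive means wells at one plate position flagged as instrument error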;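 further: Alexa488 bead fluorescence after subtracting the streptavidin-only scavenger bead signal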
Beta2AR agonist – human beta-2 adrenergic receptor agonism by FAP. Am2.2-beta2AR cells, FAP receptor internalization, flow cytometry. response, % (test concentration not listed). hit rate 0.43% among 340,000. AID 504454;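 active means response above a set limit, near 3 SD of response in nonfluorescent compounds, cut at about 42% in these data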
Target sequence (P07550 whole entry, looked up): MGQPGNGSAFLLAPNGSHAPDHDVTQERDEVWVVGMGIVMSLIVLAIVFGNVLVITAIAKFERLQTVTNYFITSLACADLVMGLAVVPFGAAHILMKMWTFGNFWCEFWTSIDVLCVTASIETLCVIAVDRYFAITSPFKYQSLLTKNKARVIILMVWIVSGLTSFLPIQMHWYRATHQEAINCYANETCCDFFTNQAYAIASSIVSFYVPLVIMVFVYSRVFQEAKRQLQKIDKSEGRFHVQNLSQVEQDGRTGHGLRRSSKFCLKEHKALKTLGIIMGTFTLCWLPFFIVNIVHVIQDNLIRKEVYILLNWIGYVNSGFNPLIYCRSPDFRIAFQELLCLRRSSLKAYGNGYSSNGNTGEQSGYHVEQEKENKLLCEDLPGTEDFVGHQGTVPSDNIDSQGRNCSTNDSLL
MEKK2 WT-MEK5 – raises or lowers MEK5 binding to wildtype human MEKK2 PB1 domain; bead flow cytometry, Alexa488-MEK5 binding to MEKK2 WT; actives lie on both sides; binding response (% of control), % at 10 µM; hit rate 1.1% among 290,000; AID 1531; in the data active means binding response below about 67% or above about 130%; inconclusive means no clear call, values can overlap the other calls; inactive means in between
Dynein inh conf – dynein cargo transport inhibition, confirmation; hit rate 69% among 1,000; AID 463116; calls only at 20 µM; shares compounds with Dynein cargo inh; 3617.4 GR-EGFP nuclear translocation imaging, dexamethasone-induced;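 active means inhibition of receptor movement into the nucleus at or above a set limit in both runs, with normal cell brightness and cell count; inconclusive means limit reached in only one run, brightness and count normal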;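 further: dexamethasone at 1 µM final in well for 30 min; nuclear minus cytoplasmic GR-EGFP mean intensity difference in channel 2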
Of the large screens only hits and unclear results are named; the others gave an inactive call (follow-up assays come after a bar, where shown); [ ] = another dose, or the depositor's remark. A selection: hits, their analogues and other compounds. The true share with any hit is near 2.9%.

O=C(O)c1cc(-c2ccccc2)nc2nc(N3CCCCC3)sc12	none (no result: ATG4B inhibitor, Beta2AR agonist)
Cc1cc(C(=O)CCl)c(C)n1-c1cccc(S(=O)(=O)N2CCOCC2)c1	Dynein cargo inh -5.28 (no result: Beta2AR agonist) | Dynein inh conf active
CC(=O)C(Cl)C(=O)Nc1ccccc1 (stereo unspecified)	Dynein cargo inh -4.19 | Dynein inh conf inactive
CCOc1ccc(-n2c(C)cc(C(=O)CCl)c2C)cc1	Dynein cargo inh -4.77, Beta2AR agonist 45.8 | Dynein inh conf active
Cc1ccc2[nH]c(=O)c(CN(CCCO)S(=O)(=O)c3c(C)ccc4nsnc34)cc2c1	Dynein cargo inh -5.94 | Dynein inh conf inactive
CC1CCc2[nH]c3ccc(C(=O)N(C)CC(=O)Nc4ccccc4C(F)(F)F)cc3c2C1 (stereo unspecified)	none (no result: MEKK2mut PB1 HTS, Dynein cargo inh, MEKK3 PB1 HTS, MEKK2 WT-MEK5)
CC(=O)Nc1ccc(NC(=O)C2CCCN(c3ncccn3)C2)cc1 (stereo unspecified)	none
CCOC(=O)Cc1nc2ccccc2[nH]1	none
Cc1cccc(N(CC(=O)NCCSc2nc3ccccc3s2)S(=O)(=O)c2ccccc2)c1	none (no result: ATG4B inhibitor, Beta2AR agonist)
O=c1cc(-c2c(F)c(F)c(F)c(F)c2F)oc2c(F)c(F)c(F)c(F)c12	Dynein cargo inh -8.24 (no result: ATG4B inhibitor, Beta2AR agonist) | Dynein inh conf active
CCCN1C(=O)/C(=C/c2c(NCCCOC(C)C)nc3c(C)cccn3c2=O)SC1=S	none (no result: Beta2AR agonist) | Dynein inh conf inconclusive
COc1ccc(-c2cc(C(F)(F)F)nc(S(=O)(=O)CCCC(=O)Nc3cccnc3Cl)n2)cc1OC	Dynein cargo inh -5.08 | Dynein inh conf active
Nc1ccc(N2CCCCCC2)cc1	Dynein cargo inh -4.28 (no result: ATG4B inhibitor, Beta2AR agonist) | Dynein inh conf inconclusive
C=C(C)C1CC=C(CN2CCC(O)CC2)CC1 (stereo unspecified)	none
CCOC(=O)c1cc(-c2ccc(/C=C3/C(=O)NC(=O)C(C#N)=C3C)o2)ccc1Cl	Dynein cargo inh -3.58 | Dynein inh conf active
Cc1nc([N+](=O)[O-])c(Br)n1CC(=O)c1ccccc1	Dynein cargo inh -5.27 | Dynein inh conf active
C/C(CCc1oc2c(Br)cc(Br)cc2c1-c1ccc(C)o1)=N\O	Dynein cargo inh -4.06 | Dynein inh conf inactive
O=[N+]([O-])/C=C/c1cn(Cc2ccccc2)c2ccccc12	Dynein cargo inh -4.62, Beta2AR agonist 83.0 | Dynein inh conf inconclusive
CC(C)C[C@H](N)c1nnc(S(=O)(=O)Cc2cccc(F)c2)o1	Dynein cargo inh -4.95 | Dynein inh conf active
CC1=C(C#N)C(=O)NC(=O)/C1=C\c1ccc(-c2ccc(C)cc2[N+](=O)[O-])o1	none
CC(=O)c1cccc(NC(=O)Nc2ccc3c(c2)OCO3)c1	none (no result: Dynein cargo inh)
O=C1C=CC2C(c3ccc4c(c3)OCO4)CC1N2Cc1ccccc1 (stereo unspecified)	Dynein cargo inh -3.8 | Dynein inh conf active
CC(=O)N1CCOc2ccc(S(=O)(=O)N3CCN(c4cc(C)ccc4C)CC3)cc21	none (no result: Dynein cargo inh)
CCOC(=O)C=C(C(=O)OCC)C(=O)OCC	Dynein cargo inh -4.25 | Dynein inh conf active
CCCCc1cc(O)c(CCCC)c(O)c1	Dynein cargo inh -3.93 | Dynein inh conf active
CCn1c(Cl)c(C=O)s/c1=N\S(=O)(=O)c1ccccc1	Dynein cargo inh -7.03, Beta2AR agonist 114.6 | Dynein inh conf active
COc1ccc(CCNC(=O)C2CC(=O)N(CCc3ccc(C)cc3)C2)cc1OC (stereo unspecified)	none
CC(O)CC(C(=O)NNc1ccccc1)C(=O)NNc1ccccc1 (stereo unspecified)	none
O=C1CC(Sc2nnc(-c3ccccc3)o2)C(=O)N1c1ccccc1 (stereo unspecified)	none
O=C(Nc1cccc2cccnc12)c1ccc(Cl)cc1	none (no result: Dynein cargo inh)
CC1CCN(S(=O)(=O)c2ccc3c(c2)c(=O)c(C(=O)NCc2ccccc2Cl)cn3C)CC1	none (no result: ATG4B inhibitor, Beta2AR agonist)
Cc1cc(Cl)n2c(nc3ccccc32)c1C#N	Dynein cargo inh -5.22, Beta2AR agonist 98.7 | Dynein inh conf active
C/C(=N\NC(=O)CCC(=O)NCc1ccccc1)c1ccco1	none (no result: Dynein cargo inh)
CCN(CC)c1ccc(/C=C2/SC(=O)N(C(C)C)C2=O)o1	none | Dynein inh conf active
Cc1cccc(C)c1NC(=O)CNC(=O)c1cccc(S(=O)(=O)NCc2cccs2)c1	none (no result: MEKK2mut PB1 HTS, Dynein cargo inh, MEKK3 PB1 HTS, MEKK2 WT-MEK5)
CCn1cc([N+](=O)[O-])c(=O)c2cc(F)c(N3CCOCC3)cc21	none (no result: Dynein cargo inh)
O=c1c(C(c2nnnn2C2CCCCC2)N2CCCCC2)coc2ccc(Cl)cc12 (stereo unspecified)	Dynein cargo inh -3.98 | Dynein inh conf active
O=C(NNS(=O)(=O)c1ccc([N+](=O)[O-])cc1)C(=O)Nc1cccc(C(=O)O)c1	none (no result: Dynein cargo inh)
O=C(CC1Sc2ncnn2C1=O)Nc1ccc(Br)cc1 (stereo unspecified)	Dynein cargo inh -3.59 | Dynein inh conf inactive
CCOC(=O)CS(=O)(=O)c1nc(-c2ccc(F)cc2)cc(C(F)(F)F)n1	Beta2AR agonist 103.6 | Dynein inh conf active
CC(C)(C)c1cc(CN(CCO)CCO)cc(C(C)(C)C)c1O	Dynein cargo inh -5.84 | Dynein inh conf active
O=C1c2ccccc2-c2onc3ccc(N4CCCC4)c1c23	none
Cc1ccc(S(=O)(=O)Nc2ccc(O)c3ncccc23)cc1	none
O=C(N/N=C/c1ccc(N2CCCCC2)o1)c1ccccc1	Dynein cargo inh -3.77 | Dynein inh conf inactive
Cc1sc(NC(=O)CCl)c(C(=O)c2ccccc2)c1C	Dynein cargo inh -3.75 | Dynein inh conf active
O=C(NN1C(=O)NC2(CCCCC2)C1=O)c1ccc(Cl)s1	none (no result: MEKK2mut PB1 HTS, Dynein cargo inh, MEKK3 PB1 HTS, MEKK2 WT-MEK5)
COc1cccc(NC(=O)CN(C)C(=O)c2ccc(N3CCOCC3)c([N+](=O)[O-])c2)c1	none (no result: MEKK2mut PB1 HTS, Dynein cargo inh, MEKK3 PB1 HTS, MEKK2 WT-MEK5)
COc1ccc(-c2cc(C(F)(F)F)nc(N)n2)cc1	none
ClCc1nnc(-c2cc3c(s2)CCCC3)o1	Dynein cargo inh -4.47 | Dynein inh conf inconclusive
O=C(Oc1ccccc1C(=O)Nc1ccccc1)c1ccc(Br)c([N+](=O)[O-])c1	Dynein cargo inh -3.86 | Dynein inh conf inactive
CCOC(=O)N1CCN(c2cc(=O)n(-c3ccc(C)cc3)c(=O)[nH]2)CC1	none
O=C(/C(=C/c1ccc(Cl)cc1)c1nc2ccccc2[nH]1)c1cccs1	Dynein cargo inh -4.47, Beta2AR agonist 61.7 | Dynein inh conf active
Cc1ccc(C2=NN(C(=O)CCC(=O)O)C(c3cccs3)C2)cc1 (stereo unspecified)	none
Cc1ccccc1NC(=O)C(Cl)=C(Cl)Cl	Dynein cargo inh -3.79 | Dynein inh conf active
c1cncc(-c2nc(N3CCOCC3)c3c4c(sc3n2)CCC4)c1	none
Cc1scc(C(=O)O)c1-c1c(C(=O)O)csc1C	none
Cc1cc(N2CCCC2)c(F)cc1/C=C\[N+](=O)[O-]	none | Dynein inh conf active
